Laboratory results as given in ChEMBL document CHEMBL2380219, “Physalin A induces apoptotic cell death and protective autophagy in HT1080 human fibrosarcoma cells” (J Nat Prod, 2013).
Calls of active or inactive are those of the source. The rule behind the calls is not given here.

What was measured:
Format in all cases: functional, cell-based
[1] = tested on: HT-1080; experiment: Induction of apoptosis in human HT1080 cells assessed as downregulation of ICAD at 10 uM pretreated with rapamycin for 1 hr prior to compound addition measured after 24 hrs by Western blotting analysis
How it was run: (§1)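 HT1080 cells pretreated 1 h with 1 mM 3MA or 1 nM rapamycin, then co-incubated with 10 μM for 24 h. Adherent and floating cells lysed in Hepes pH 7.4/Triton buffer. 12% SDS-PAGE, nitrocellulose, antibodies against Fas, FADD, caspase-8, caspase-3, PARP and ICAD, ECL detection. Densities normalized to β-actin; n = 3.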

[2] = tested on: HL-60; experiment: Cytotoxicity against human HL60 cells assessed as growth inhibition after 24 hrs by MTT assay
How it was run: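 Seeded 0.8 × 10^4 cells/well, cultured 24 h, then exposed to 0, 10, 20, 40 or 80 μM for 24 h (DMSO <0.05%) in RPMI 1640 or MEM with 10% FBS. Adherent lines rinsed with PBS, given MTT 2 h at 37 °C. Suspension lines (U937, HL60) given MTT 2 h, then centrifuged. Formazan dissolved in DMSO, A492 read. Inhibition % = (control − sample)/(control − blank) × 100.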

[3] = tested on: HT-1080; experiment: Cytotoxicity against human HT1080 cells assessed as growth inhibition at 10 uM pretreated with z-IETD-FMK for 1 hr prior to compound addition measured after 24 hrs by MTT assay
How it was run: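 HT1080 seeded 0.8 × 10^4 cells/well. MTT 2 h at 37 °C, formazan in DMSO, A492 read. Inhibition % calculated against untreated and blank wells.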

[4] = tested on: HT-1080; experiment: Induction of apoptosis in human HT1080 cells assessed as increase in procaspase-8 cleavage at 10 uM pretreated with 3MA for 1 hr prior to compound addition measured after 24 hrs by Western blotting analysis; how it was run: as §1
[5] = tested on: HT-1080; experiment: Induction of apoptosis in human HT1080 cells expressing beclin 1 siRNA assessed as increase in PARP cleavage at 10 uM after 24 hrs by Western blotting relative to control
How it was run: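 Beclin 1 or nonspecific siRNA transfected into HT1080 cells (5 × 10^5 seeded a day earlier; transfection mixture for 7 h at 37 °C, then normal medium, 24 h before harvest). Cells then got 10 μM for 24 h. Adherent plus floating cells lysed in Hepes pH 7.4/Triton buffer at 4 °C for 60 min. Equal protein on 12% SDS-PAGE, nitrocellulose, ECL. Bands normalized to β-actin, n = 3.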

[6] = tested on: HT-1080; experiment: Cytotoxicity against human HT1080 cells assessed as growth inhibition at 1 to 100 uM by MTT assay; settings: TDE = time-dependent effect

SMILES: C=C1C(=O)O[C@@H]2C[C@@]1(C)[C@@H]1C(=O)[C@]3(O)O[C@]14[C@@]2(C)OC(=O)[C@@]4(O)CC[C@H]1[C@H]3[C@H](O)C=C2CC=CC(=O)[C@@]21C [PHYSALIN A]
- Activity [1]: inactive
- growth inhibition (GI) [2]: Dose-dependent effect
- growth inhibition (GI) [3]: Active
- Activity [4]: Active
- Activity [5]: Active
- growth inhibition (GI) [6]: tde
